Screening data: PubChem, several laboratories
Shown are actives, neighbours in structure and some others; about 5.1% of the full set was active somewhere.
STAT3 act-1 = activators of IL-6 induced STAT3 signaling. U3A cells, IL-6 STAT3-luciferase reporter, luminescence; 100% = signal with IL-6 EC80 alone. activation (% of control), % at 5.6 µM. actives 0.91% (n = 190,000);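 active means activation above the screen-wide mean of compound activation plus 3 SD, cut at about 130% in these data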;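 further: 0% = background luminescence of wells with medium and substrate only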
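Material: STAT1-lacking human U3A cells, STAT3 luciferase reporter | Benchmarks: IL-6-only wells as 100% reference | Probe or stimulus: IL-6 (33 ng/mL) | Timing: Compound 1 h, then IL-6 6 h at 37 °C | Detection: Luminescence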
APP 5'UTR act = activates APP 5'UTR luciferase reporter | SH-SY5Y APP 5'UTR luciferase reporter, luminescence; zero percent = DMSO vehicle wells | activation, % at 2 µM | actives 1% (n = 190,000);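 active means activation above a set limit, based on mean plus 3 SD of controls, cut at about 140% in these data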
STAT3 blocker = inhibitors of IL-6 induced STAT3 signaling; U3A cells, IL-6 STAT3-luciferase reporter, luminescence; host cell line lacks STAT1; inhibition, % at 5.5 µM; actives 0.89% (n = 190,000);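 active means inhibition above the mean inhibition across all screened compounds plus 3 SD, cut at about 44% in these data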;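 further: 0% = DMSO only wells and 100% = 100 µM nifuroxazide control wells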
NF-kB neuron act = raises NF-kB expression in human neuronal cells. NF-kB reporter expression; hits give high values. fold change at 12.5 µM. actives 1.6% (n = 190,000); in the data active means fold change above about 3.3
STAT1 act-1 = activators of IFN-gamma induced STAT1 signaling; NIH 3T3 STAT1-luciferase reporter, luminescence; 100% = IFN-gamma alone, no compound; activation (% of control), % at 5.5 µM; actives 2.6% (n = 200,000); AID 932;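 active means activation above the screen-wide mean activation plus 3 SD, cut at about 130% in these data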;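 further: raw ratio to IFN-gamma control signal so 100% means no change and 0% no light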
STAT1 blocker = reduces IFN-gamma driven STAT1 reporter signal | inhibition, % at 5.5 µM | AID 920 | actives 0.35% (n = 200,000) | NIH 3T3 STAT1-luciferase reporter, luminescence;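 active means inhibition above a set limit, the mean inhibition across all tested compounds plus 3 SD, cut at about 34% in these data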;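 further: 0% = IFN-gamma with DMSO and 100% = IFN-gamma with 300 µM nifuroxazide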
STAT3 act-2 = STAT3 activation, confirmation assay; shares compounds with STAT3 act-1; U3A STAT3-luciferase reporter, IL-6 potentiation, luminescence; U3A cells lack STAT1; 100 means same as IL-6 alone; potentiation (% of control), % at 5.7 µM; actives 64% (n = 1,200);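 active means percent activation of the STAT3 luciferase reporter above a set limit taken from the earlier primary screen, cut at about 130% in these data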;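 further: 0% = background signal of medium plus substrate and 100% = median of IL-6 with DMSO wells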
NFkB act 2 = counter-screen for STAT3 activators: NF-kappaB activation. shares compounds with STAT3 act-1. human cells, NF-kappaB reporter activation. activation (% of control), % at 5.7 µM. actives 11% (n = 1,200); in the data active means activation above about 120%;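 further: reporter induced by TNF-alpha stimulation; 100% = median of stimulated DMSO wells and 0% = no signal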
STAT1 act-2 = STAT1 activation in STAT3 activator counter-screen | shares compounds with STAT3 act-1 | actives 13% (n = 1,200) | NIH 3T3 STAT1-luciferase reporter, IFN-gamma, luminescence | AID 1318 | activation (% of control), % at 5.7 µM;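 active means activation above the solvent-only control well mean plus 3 SD, set per screening run, cut at about 120% in these data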;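 further: 100% = IFN-gamma with DMSO median signal so 100% means no change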
* hit, by the source's call; · = no result given.

SMILES	STAT3 act-1	APP 5'UTR act	STAT3 blocker	NF-kB neuron act	STAT1 act-1	STAT1 blocker	STAT3 act-2	NFkB act 2	STAT1 act-2
Cc1ccc2nc(SCC(=O)Nc3cc([N+](=O)[O-])ccc3F)[nH]c2c1	138.5*	2.1	-52.8	1.51	88.8	12.2	138.5*	106.8	97.2
c1ccc(-c2cc3c(-n4cccc4)ncnc3o2)cc1	150.9*	2.0	-52.2	1.21	88.9	12.2	160.2*	112.2	112.6
CCOC(=O)c1nc2ccccc2s1	146.3*	17.3	-50.2	2.3	120.0	-22.1	146.7*	116.5	133.5*
COCCN(CCOC)c1ncnc2c1cnn2-c1ccc(Cl)cc1	86.5	41.7	19.4	1.15	127.1	-29.8	·	·	·
O=C(O)CCCCCN1C(=O)C(O)=C(C(=O)/C=C/c2ccccc2)C1c1ccccc1[N+](=O)[O-] (centres undefined)	140.1*	12.4	-44.3	0.97	89.9	9.1	145.1*	107.0	94.0
NNc1nc2c(Cl)ccc(Cl)c2s1	145.9*	-11.7	-50.5	0.85	85.0	16.8	124.8	103.3	89.5
COc1ccc(C(=O)CNc2ccc3ccccc3c2)cc1	142.2*	18.1	-43.5	1.15	121.3	-24.5	131.5	111.6	111.5
COc1ccc(CNC(=O)CN(Cc2ccc(OC)cc2)C(=O)c2csnn2)cc1	103.3	-4.1	-1.6	1.4	96.9	1.5	·	·	·
COc1ccc(NC(=O)c2[nH]c(C)c(C(C)=O)c2C)cc1	142.8*	27.8	-46.5	1.89	118.4	-22.1	158.6*	121.1*	128.8*
COc1ccc(C(=O)n2c(-c3ccco3)nc3ccccc32)cc1	102.7	-50.1	-2.4	1.28	110.2	-11.2	·	·	·
COC(=O)c1[nH]c2ccc(C)cc2c1NC(=O)Oc1ccccc1	111.5	35.2	-5.3	1.88	110.5	-11.4	·	·	·
COc1cccc(-n2c(SCC(N)=O)nc3c([nH]c4ccccc43)c2=O)c1	143.1*	9.9	-43.2	1.16	93.6	5.7	158.4*	106.8	96.7
O=C(NCCN1CCOCC1)c1cc(-c2ccc(Cl)cc2)on1	97.1	-13.0	8.5	1.66	96.4	3.9	·	·	·
O=C(Cc1cccs1)Nc1ccccn1	157.0*	2.4	-64.4	1.09	99.6	2.8	137.0*	101.9	95.3
O=C(COC(=O)CCC(NC(=O)OCc1ccccc1)C(=O)OCC(=O)Nc1ccccc1)Nc1ccccc1 (centres undefined)	107.8	-14.1	-5.7	0.98	98.8	1.4	·	·	·
Cc1cc(C)nc(NC(=O)c2cc3ccccc3o2)n1	90.4	-9.0	20.6	1.09	102.3	-2.5	·	·	·
CCC(CC)NC(=O)Cc1ccccc1[N+](=O)[O-]	137.9*	-11.3	-30.0	1.16	93.5	9.8	140.2*	108.0	96.8
NC1=NC(=O)S/C1=C\c1ccc(F)cc1	100.0	-2.4	8.4	0.91	99.0	1.3	·	·	·
Cc1cc(C(=O)COC(=O)c2ccc(N)c([N+](=O)[O-])c2)c(C)n1-c1ccc2c(c1)OCO2	81.0	-3.3	24.2	0.86	86.2	15.5	·	·	·
NS(=O)(=O)c1cccc(NC(=O)COC(=O)CCCc2c[nH]c3ccccc23)c1	100.6	-11.1	0.8	1.19	94.4	3.7	·	·	·
CN/N=C(\Cc1nc2ccccc2[nH]1)c1ccc([N+](=O)[O-])cc1	136.0*	40.9	-33.9	1.1	113.5	-16.1	165.8*	119.0	115.8
COc1ccc(C(C)=O)c2c(O)cccc12	149.9*	-5.2	-53.6	0.93	99.5	0.5	147.5*	113.2	119.8
